Data from ChEMBL document CHEMBL4011643, “Triaryl Benzimidazoles as a New Class of Antibacterial Agents against Resistant Pathogenic Microorganisms” (J Med Chem, 2017).
≈ marks a conversion by molar mass, not a printed value. Calls of active or inactive are those of the source. The calls are words filed in the database; no cut-off is given here.

Legend:
Enterococcus faecalis [1] = assay: Antibacterial activity against vancomycin-resistant Enterococcus faecalis NCTC 12201 after 20 hrs by broth microdilution method; format: functional; details: NCTC 12201, 20 h
In short: (§1)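 Broth microdilution in Tryptic Soy Broth; growth read as OD600 after 20 h. MIC taken as the lowest drug concentration giving OD600 below 0.1. Run in triplicate.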

Enterococcus faecium = assay: Antibacterial activity against vancomycin-resistant Enterococcus faecium NCTC 12204 after 20 hrs by broth microdilution method; format: functional; details: NCTC 12204, 20 h; in short: as §1
Enterococcus faecalis [2] = assay: Antibacterial activity against vancomycin-sensitive Enterococcus faecalis NCTC 775 after 20 hrs by broth microdilution method; format: functional; details: NCTC 775, 20 h
In short: (§2)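 Broth microdilution in Tryptic Soy Broth, done in triplicate. Growth was read as OD600 after 20 h. MIC is the lowest drug concentration giving OD600 below 0.1.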

Staphylococcus aureus [3] = assay: Antibacterial activity against methicillin-resistant Staphylococcus aureus EMRSA-15 after 20 hrs by broth microdilution method; format: functional; details: EMRSA-15, 20 h; in short: as §1
Staphylococcus aureus [4] = assay: Antibacterial activity against methicillin-resistant Staphylococcus aureus MRSA252 after 20 hrs by broth microdilution method; format: functional; details: MRSA252, 20 h; in short: as §1
Staphylococcus aureus [5] = assay: Antibacterial activity against methicillin-sensitive Staphylococcus aureus ATCC 9144 after 20 hrs by broth microdilution method; format: functional; details: ATCC 9144, 20 h; in short: as §2
Staphylococcus aureus [6] = assay: Inhibition of Staphylococcus aureus DNA gyrase assessed as reduction in pNO1 supercoiling at 0.5 ug/mL by fluorescent dye-based assay
In short: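 Supercoiling plate assay run per the kit instructions. S. aureus gyrase was incubated with compound and plasmid pNO1. Negatively supercoiled plasmid was captured by a triplex-forming oligonucleotide, stained with a fluorescent dye and read by fluorescence (excitation 485 nm). Percent inhibition was reported.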

Staphylococcus aureus [7] = assay: Bactericidal activity against methicillin-resistant Staphylococcus aureus EMRSA-15 assessed as time required to kill bacteria by >6 log10CFU/ml at 4 times MIC by Miles Misra dilution method; format: functional
In short: (§3)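 Flasks of TSB inoculated at ~10^6 cfu/mL, compound added at 4 × MIC, shaken at 200 rpm and 37 °C. Samples taken at 1, 2, 4, 6 and 24 h and plated by Miles Misra dilution for CFU/mL. Bactericidal means a loss of >3 log CFU/mL. Three independent repeats, error bars SD.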

Enterococcus faecalis [8] = assay: Bactericidal activity against vancomycin-resistant Enterococcus faecalis NCTC 12201 assessed as time required to kill bacteria by <3 log10CFU/ml at 4 times MIC by Miles Misra dilution method; format: functional; in short: as §3
Staphylococcus aureus [9] = assay: Bactericidal activity against methicillin-resistant Staphylococcus aureus EMRSA-15 assessed as time required to kill bacteria by 3 log10CFU/ml at 4 times MIC by Miles Misra dilution method; format: functional; in short: as §3
Klebsiella pneumoniae [10] = assay: Antibacterial activity against Klebsiella pneumoniae NCTC 13368 after 20 hrs in the presence of Pa-beta-N and magnesium ions by broth microdilution method; format: functional; details: NCTC 13368, 20 h; in short: as §2
Klebsiella pneumoniae [11] = assay: Antibacterial activity against Klebsiella pneumoniae NCTC 13368 after 20 hrs by broth microdilution method; format: functional; details: NCTC 13368, 20 h; in short: as §2
Klebsiella pneumoniae [12] = assay: Antibacterial activity against Klebsiella pneumoniae M6 after 20 hrs in the presence of PMBN by broth microdilution method; format: functional; details: M6, 20 h; in short: as §2
[13] = Cytotoxicity against human HeLa cells assessed as cell viability at 25 uM after 24 hrs by MTT assay; format: cell-based; details: read-out: Activity
In short: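 HeLa cells, 10000 per well, were grown at 37 °C in 5% CO2 and allowed to settle for 24 h. Compound was then added in triplicate for 24 h of continuous exposure. Viability was read by MTT colorimetry, with absorbance at 570 nm.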

[14] = Stabilization of FAM/TAMRA-labeled AT-rich DNA duplex (unknown origin) assessed as change in melting temperature at 1 uM by FRET-based assay
In short: (§4)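 FRET melting of a FAM/TAMRA-labelled AT-rich oligonucleotide, 400 nM working solution in 50 mM potassium, 50 mM cacodylate, pH 7.4. DNA was annealed at 85 °C for 6 min, then held at 25 °C for 5 h, and mixed 1:1 with sample. Fluorescence was read every 0.5 °C from 30 to 100 °C, with a 30 s hold per step. ΔTm is measured against the blank, in triplicate.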

Acinetobacter baumannii [15] = assay: Antibacterial activity against Acinetobacter baumannii AYE after 20 hrs by broth microdilution method; format: functional; in short: as §2
Acinetobacter baumannii [16] = assay: Antibacterial activity against Acinetobacter baumannii AYE after 20 hrs in the presence of Pa-beta-N and magnesium ions by broth microdilution method; format: functional; in short: as §2
Acinetobacter baumannii [17] = assay: Antibacterial activity against Acinetobacter baumannii AYE after 20 hrs in the presence of PMBN by broth microdilution method; format: functional; in short: as §2
Acinetobacter baumannii [18] = assay: Antibacterial activity against Acinetobacter baumannii ATCC 17978 after 20 hrs by broth microdilution method; format: functional; details: ATCC 17978, 20 h; in short: as §2
Acinetobacter baumannii [19] = assay: Antibacterial activity against Acinetobacter baumannii ATCC 17978 after 20 hrs in the presence of Pa-beta-N and magnesium ions by broth microdilution method; format: functional; details: ATCC 17978, 20 h; in short: as §2
Acinetobacter baumannii [20] = assay: Antibacterial activity against Acinetobacter baumannii ATCC 17978 after 20 hrs in the presence of PMBN by broth microdilution method; format: functional; details: ATCC 17978, 20 h; in short: as §2
Klebsiella pneumoniae [21] = assay: Antibacterial activity against Klebsiella pneumoniae M6 after 20 hrs by broth microdilution method; format: functional; details: M6, 20 h; in short: as §2
Klebsiella pneumoniae [22] = assay: Antibacterial activity against Klebsiella pneumoniae M6 after 20 hrs in the presence of Pa-beta-N and magnesium ions by broth microdilution method; format: functional; details: M6, 20 h; in short: as §2
Klebsiella pneumoniae [23] = assay: Antibacterial activity against Klebsiella pneumoniae NCTC 13368 after 20 hrs in the presence of PMBN by broth microdilution method; format: functional; details: NCTC 13368, 20 h; in short: as §2
Pseudomonas aeruginosa [24] = assay: Antibacterial activity against Pseudomonas aeruginosa PAO1 after 20 hrs by broth microdilution method; format: functional; details: PAO1, 20 h; in short: as §2
Pseudomonas aeruginosa [25] = assay: Antibacterial activity against Pseudomonas aeruginosa PAO1 after 20 hrs in the presence of Pa-beta-N and magnesium ions by broth microdilution method; format: functional; details: PAO1, 20 h; in short: as §2
Pseudomonas aeruginosa [26] = assay: Antibacterial activity against Pseudomonas aeruginosa PAO1 after 20 hrs in the presence of PMBN by broth microdilution method; format: functional; details: PAO1, 20 h; in short: as §2
Pseudomonas aeruginosa [27] = assay: Antibacterial activity against Pseudomonas aeruginosa NCTC 13437 after 20 hrs by broth microdilution method; format: functional; details: NCTC 13437, 20 h; in short: as §2
Pseudomonas aeruginosa [28] = assay: Antibacterial activity against Pseudomonas aeruginosa NCTC 13437 after 20 hrs in the presence of Pa-beta-N and magnesium ions by broth microdilution method; format: functional; details: NCTC 13437, 20 h; in short: as §2
Pseudomonas aeruginosa [29] = assay: Antibacterial activity against Pseudomonas aeruginosa NCTC 13437 after 20 hrs in the presence of PMBN by broth microdilution method; format: functional; details: NCTC 13437, 20 h; in short: as §2
Enterococcus faecalis [30] = assay: Bactericidal activity against vancomycin-resistant Enterococcus faecalis NCTC 12201 assessed as time required to kill bacteria by >6 log10CFU/ml at 4 times MIC by Miles Misra dilution method; format: functional; in short: as §3
Enterococcus faecalis [31] = assay: Bactericidal activity against vancomycin-resistant Enterococcus faecalis NCTC 12201 at 4 times MIC after 24 hrs by Miles Misra dilution method; format: functional; in short: as §3
[32] = Stabilization of FAM/TAMRA-labeled AT-rich DNA duplex (unknown origin) assessed as change in melting temperature at 5 uM by FRET-based assay; in short: as §4

With C[C@H]1COc2c(N3CCN(C)CC3)c(F)cc3c(=O)c(C(=O)O)cn1c23.C[C@H]1COc2c(N3CCN(C)CC3)c(F)cc3c(=O)c(C(=O)O)cn1c23.O [LEVOFLOXACIN] as the molecule, how does the MIC (Enterococcus faecalis [1]) read?
Its MIC is 1 µg/mL.

What about the MIC (Enterococcus faecium) of the same molecule?
The MIC was 0.5 µg/mL.

What about the MIC (Enterococcus faecalis [2]) of the same molecule?
The MIC was 1 µg/mL.

And the MIC (Staphylococcus aureus [3])?
Its MIC is 8 µg/mL.

And the MIC (Staphylococcus aureus [4])?
Its MIC is 8 µg/mL.

And the MIC (Staphylococcus aureus [5])?
The MIC was 0.12 µg/mL.

And the inhibition (Staphylococcus aureus [6])?
The inhibition was 57.9%.

What about the Time (Staphylococcus aureus [7]) of the same molecule?
Its Time is 24 h.

And the Time (Enterococcus faecalis [8])?
Its Time is 24 h.

What about the Time (Staphylococcus aureus [9]) of the same molecule?
The Time was 6 h.

For Cc1nc2ccc(C(=O)Nc3cccc(-c4ccc(-n5c(C)nc6cc(C(=O)NCCN(C)C)ccc65)nc4)c3)cc2[nH]1, which MIC (Klebsiella pneumoniae [10]) is on record?
Its MIC is over 32 µg/mL.

And the MIC (Klebsiella pneumoniae [11])?
Its MIC is over 32 µg/mL.

What about the MIC (Klebsiella pneumoniae [12]) of the same molecule?
Its MIC is 16 µg/mL.

What about the viability at 24 h, 25 µM [13] of the same molecule?
The viability at 24 h, 25 µM was over 98%.

What about the deltaTm [14] of the same molecule?
The deltaTm was 0.2 °C.

And the MIC (Enterococcus faecalis [1])?
The MIC was 1 µg/mL (≈ 1.75 µM).

And the MIC (Enterococcus faecium)?
The MIC was 2 µg/mL (≈ 3.49 µM).

What about the MIC (Enterococcus faecalis [2]) of the same molecule?
The MIC was 4 µg/mL (≈ 6.98 µM).

What about the MIC (Staphylococcus aureus [3]) of the same molecule?
Its MIC is 2 µg/mL (≈ 3.49 µM).

And the MIC (Staphylococcus aureus [4])?
Its MIC is 8 µg/mL (≈ 14 µM).

And the MIC (Staphylococcus aureus [5])?
Its MIC is 2 µg/mL (≈ 3.49 µM).

And the MIC (Acinetobacter baumannii [15])?
The MIC was over 32 µg/mL.

What about the MIC (Acinetobacter baumannii [16]) of the same molecule?
The MIC was over 32 µg/mL.

What about the MIC (Acinetobacter baumannii [17]) of the same molecule?
The MIC was 32 µg/mL.

And the MIC (Acinetobacter baumannii [18])?
The MIC was over 32 µg/mL.

What about the MIC (Acinetobacter baumannii [19]) of the same molecule?
The MIC was 32 µg/mL.

What about the MIC (Acinetobacter baumannii [20]) of the same molecule?
Its MIC is 32 µg/mL.

And the MIC (Klebsiella pneumoniae [21])?
Its MIC is over 32 µg/mL.

And the MIC (Klebsiella pneumoniae [22])?
Its MIC is over 32 µg/mL.

And the MIC (Klebsiella pneumoniae [23])?
The MIC was over 32 µg/mL.

And the MIC (Pseudomonas aeruginosa [24])?
The MIC was over 32 µg/mL.

What about the MIC (Pseudomonas aeruginosa [25]) of the same molecule?
The MIC was over 32 µg/mL.

And the MIC (Pseudomonas aeruginosa [26])?
The MIC was over 32 µg/mL.

What about the MIC (Pseudomonas aeruginosa [27]) of the same molecule?
Its MIC is over 32 µg/mL.

And the MIC (Pseudomonas aeruginosa [28])?
The MIC was over 32 µg/mL.

And the MIC (Pseudomonas aeruginosa [29])?
The MIC was over 32 µg/mL.

And the Time (Enterococcus faecalis [30])?
Its Time is 4 h.

What about the Time (Staphylococcus aureus [7]) of the same molecule?
Its Time is 4 h.

And the Activity (Enterococcus faecalis [31])?
Its Activity is “inactive”.

And the deltaTm [32]?
Its deltaTm is 0.9 °C.
